# Assay results reported in publication PMC7327769 (Asian Journal of Pharmaceutical Sciences, 2019).
# Columns and labels:
# [1] = after oral administration to HIV-infected patients; cited from earlier work
# [2] = Solubility testing of saquinavir in oils, surfactants, and co-surfactants; assay type: physicochemical; conditions: 20 °C, 24 h
# In short: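 Excess test compound added to each neat excipient and stirred magnetically. Content quantified by HPLC with UV detection at 240 nm (retention 3.8 min). Expressed as mg/g, mean ± standard deviation.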
smiles,measurement,setting,value
"CC(C)(C)NC(=O)[C@@H]1C[C@@H]2CCCC[C@@H]2CN1C[C@@H](O)[C@H](Cc1ccccc1)NC(=O)[C@H](CC(N)=O)NC(=O)c1ccc2ccccc2n1 [saquinavir, Saquinavir]",time of the highest saquinavir concentration in plasma,[1],2 to 4 h
same,Solubility of saquinavir,[2]; in Capryol 90 (oil),145 ± 12.6 mg/g
same,Solubility of saquinavir,[2]; in Cremophor® EL (surfactant),55 ± 5.0 mg/g
same,Solubility of saquinavir,[2]; in Labrafac® CM10 (oil),57 ± 4.2 mg/g
same,Solubility of saquinavir,[2]; in Labrasol® (surfactant),105 ± 5.0 mg/g
same,Solubility of saquinavir,[2]; in PEG 400 (co-surfactant),40 ± 3.4 mg/g
same,Solubility of saquinavir,[2]; in Propylene glycol (co-surfactant),228 ± 19.5 mg/g
same,Solubility of saquinavir,[2]; in Transcutol® HP (co-surfactant),158 ± 17.8 mg/g
same,Solubility of saquinavir,[2]; in Triglyceride (oil),1.9 ± 0.4 mg/g
same,Solubility of saquinavir,[2]; in Tween® 80 (surfactant),37 ± 4.3 mg/g
same,Solubility of saquinavir,[2]; in Water (aqueous phase),2.2 ± 0.3 mg/g
